In data set [1] the test system is ACH-2 cell line. Nature of the data set: Induction of apoptosis in human ACH-2 cells at 1 uM after 48 hrs by PI/annexin-V staining based flow cytometry. The data set is classed as functional. For orientation: Flow cytometry measures light scatter and fluorescence of single cells or particles in a stream.
Data set [2] is described as follows: Toxicity in human CD4+ T-cells assessed as elevation of supernatant cytokine concentrations of IL-5 incubated for 24 hrs by bead-based immunoassay. The following applies: cd4+ t cell. Summed up:
(§1)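 Purified CD4+ T-cells from healthy donors treated 24 h with 1 μm drug, 1 μm JQ1, or the combination. IL-2, IL-5, IL-6, IL-13, TNFα and IFN-γ in supernatants measured by flow-cytometry bead-based Th1/Th2 immunoassay. Run in duplicate.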

Data set [3] relates to U1. Nature of the data set: Induction of apoptosis in human U1 cells at 1 uM incubated for 48 hrs after pre-incubated for 2 hrs with 20 uM caspase inhibitor Q-VD-Oph by propidium iodide/annexin-V staining based flow cytometry. It counts as functional, cell-based. Summed up: (§2)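 ACH-2 or U1 cells pretreated 2 h with 20 µM pan-caspase inhibitor Q-VD-Oph, then exposed to 1 µM compound for 48 h. Annexin-V/PI staining by flow cytometry; apoptotic proportions compared with and without Q-VD-Oph. Mean ± S.D.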

The target of data set [4] is T1, Protein kinase C (PKC) (Homo sapiens) (UniProt O94806+P41743+P17252+P05129+Q05655+P05771+Q05513+Q02156+P24723+Q15139+Q04759). Nature of the data set: Activation of PKC CD4+ T-cells purified from HIV-infected patient assessed as increase in transcription of HIV mRNA at 1 uM incubated for 24 hrs by qRT-PCR method. The following applies: CD4+ T cell, filed as activator. It counts as cell-based. Summed up:
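CD4+ T-cells purified from PBMC of eight cART-treated HIV+ patients (cART ≥5 years, plasma viral load <20 copies/ml), plated at 2.5 × 10^6 cells/ml and treated 24 h. Total RNA extracted; HIV RNA quantified by qRT-PCR against a plasmid standard curve, normalized per ng input RNA, and expressed as fold over untreated cells. Medians of eight individuals; Mann-Whitney U test.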

Data set [5] addresses T1, Protein kinase C (PKC) (Homo sapiens). Nature of the data set: Synergistic activation of PKC in CD4+ T-cells purified from HIV-infected patient assessed as increase in transcription of HIV mRNA at 1 uM incubated for 24 hrs in presence of 1 uM JQ1 by qRT-PCR method. It counts as cell-based. The following applies: CD4+ T cell, filed as activator. The method in brief:
(§3)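 CD4+ T-cells purified from PBMC of patients on cART for at least 5 years with plasma viral load <20 copies/ml. Cells plated at 2.5 × 10^6 cells/ml and treated 24 h, alone or with 1 μm JQ1. Intracellular HIV RNA measured by qRT-PCR against a plasmid standard curve, normalised per ng input RNA, relative to untreated cells. Synergy assessed by Bliss independence model.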

A short description of data set [6]: Toxicity in human CD4+ T-cells assessed as elevation of supernatant cytokine concentrations of IFNgamma incubated for 24 hrs by bead-based immunoassay. Conditions: cd4+ t cell. Summed up: as §1
For data set [7], the target named is T1, Protein kinase C (PKC) (Homo sapiens). In words: Synergistic activation of PKC in human J-Lat 10.6 cells infected with latent HIV-1 assessed as reversal of HIV-1 latency by measuring increase of GFP-positive cells at 400 nM in presence of 500 nM JQ1 incubated for 24 hrs by flow cytometry. It counts as cell-based. The following applies: filed as activator. The method in brief:
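J-Lat 10.6 cells at 5 × 10^5 cells/ml treated 24 h alone or with 500 nm JQ1. GFP-positive cells counted by flow cytometry. Fraction affected normalised to PMA response after subtracting the no-drug value. Synergy by Bliss independence (Δfaxy). Mean ± S.D. of three independent experiments.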

For data set [8], the system named is ACH-2 cell line. Nature of the data set: Induction of apoptosis in human ACH-2 cells assessed as caspase-3 activation at 1 uM incubated for 24 hrs by flow cytometry. It counts as functional. The method in brief:
(§4)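 Cells fixed in 1% paraformaldehyde, permeabilized, stained 30 min on ice with anti-active caspase-3 mAb, and analysed by flow cytometry. Three independent experiments.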

Data set [9] concerns ACH-2 cell line. In words: Induction of apoptosis in human ACH-2 cells assessed as cleaved-PARP level at 1 uM incubated for 24 hrs by flow cytometry (reference value: 1.64%). It counts as functional. The method in brief:
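Cells fixed, permeabilized, stained on ice with anti-cleaved PARP (Asp-214) mAb; % cleaved-PARP cells by flow cytometry. Means ± S.D. of three independent experiments.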

The target in data set [10] is T1, Protein kinase C (PKC) (Homo sapiens). Nature of the data set: Activation of PKC in human J-Lat 10.6 cells infected with latent HIV-1 assessed as reversal of HIV-1 latency by measuring increase of GFP-positive cells at 100 to 400 nM in presence of 500 nM GSK525762A incubated for 24 hrs by flow cytometry. It counts as cell-based. The following applies: filed as activator, dose 100-400 nM.

Data set [11] concerns U1. Nature of the data set: Induction of apoptosis in human U1 cells at 1 uM incubated for 48 hrs by propidium iodide/annexin-V staining based flow cytometry (reference value: 3.16%). The data set is classed as functional.
Data set [12] relates to ACH-2 cell line. Nature of the data set: Induction of apoptosis in human ACH-2 cells at 1 uM incubated for 48 hrs by propidium iodide/annexin-V staining based flow cytometry (reference value: 3.16%). The data set is classed as functional.
Data set [13] deals with T1, Protein kinase C (PKC) (Homo sapiens). In words: Activation of PKC in human J-Lat 10.6 cells infected with latent HIV-1 assessed as reversal of HIV-1 latency by measuring increase of GFP-positive cells at 100 to 400 nM in presence of 10 nM Panobinostat incubated for 24 hrs by flow cytometry. The data set is classed as cell-based. The following applies: filed as activator, dose 100-400 nM.

For data set [14], the system named is U1. In words: Induction of apoptosis in human U1 cells assessed as caspase-3 activation at 1 uM incubated for 24 hrs by flow cytometry. It counts as functional. The method in brief: as §4
Data set [15] is described as follows: Toxicity in human CD4+ T-cells assessed as elevation of supernatant cytokine concentrations of IL-6 incubated for 24 hrs in presence of JQ1 by bead-based immunoassay. The following applies: cd4+ t cell. The method in brief:
as §1

The test system of data set [16] is ACH-2 cell line. In words: Induction of apoptosis in human ACH-2 cells at 1 uM incubated for 48 hrs after pre-incubated for 2 hrs with 20 uM caspase inhibitor Q-VD-Oph by propidium iodide/annexin-V staining based flow cytometry. The data set is classed as functional, cell-based. The method in brief:
as §2

For data set [17], the target named is T1, Protein kinase C (PKC) (Homo sapiens). In words: Synergistic activation of PKC in CD4+ T-cells purified from HIV-infected patient assessed as increase in transcription of HIV mRNA at 5 uM incubated for 24 hrs by qRT-PCR method. It counts as cell-based. The following applies: CD4+ T cell, filed as activator. The method in brief:
as §3
(In general: Real-time PCR tracks product formation cycle by cycle.)

The subject of the next data set is J-Lat 6.3. Nature of the data set: Induction of apoptosis in human J-Lat 6.3 cells at 1 uM incubated for 48 hrs by propidium iodide/annexin-V staining based flow cytometry (reference value: 3.16%). It counts as functional.
Data set [18] is described as follows: Toxicity in human CD4+ T-cells assessed as elevation of supernatant cytokine concentrations of IL-5 incubated for 24 hrs in presence of JQ1 by bead-based immunoassay. The following applies: cd4+ t cell. Summed up:
as §1

Data set [19] can be described thus: Toxicity in human CD4+ T-cells assessed as increase in dead cells at 1 uM in presence of JQ1. The data set is classed as cell-based. The following applies: cd4+ t cell. Summed up:
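Primary cells exposed 24 h to 1 μm drug, 1 μm JQ1, or both (1 μm each). Dead cells scored by propidium iodide staining.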

A short description of data set [20]: Toxicity in human CD4+ T-cells assessed as elevation of supernatant cytokine concentrations of IL-2 incubated for 24 hrs by bead-based immunoassay. The following applies: cd4+ t cell. The method in brief:
as §1

A short description of data set [21]: Toxicity in human CD4+ T-cells assessed as elevation of supernatant cytokine concentrations of IL-13 incubated for 24 hrs by bead-based immunoassay. The following applies: cd4+ t cell. Summed up:
as §1

Activity calls are given as the source filed them. No cut-off for these calls is given here.

In ChEMBL document CHEMBL5674882, “Benzolactam-related compounds promote apoptosis of HIV-infected human cells via protein kinase C-induced HIV latency reversal” (J Biol Chem, 2019) one finds Activity and fold change (FC) data, which are given here for one compound.

In the case of `CCCCCCCCCCc1ccc2c(c1)N(C)[C@@H](C(C)C)C(=O)N[C@H](CO)C2`, the Activity is 59.7% in the data set with ACH-2 cell line [1]; “Toxic” in data set [2]; “Toxic” in data set [6]; 73.1% in data set [7]; 23% in the data set on ACH-2 cell line [8]; 21.5% with ACH-2 cell line [9]. Further, the Activity in the data set with U1 [11] is recorded as 28.4%; in the data set with ACH-2 cell line [12], 58%; with U1 [14], 24.9%; in [15] it was “Non-Toxic”; with J-Lat 6.3, 17%; in data set [18], “Non-Toxic”. Moreover, the Activity result was “Non-Toxic” in data set [19], “Toxic” in [20] and “Toxic” in data set [21]. Also, the result in the data set with U1 [3] and in the data set with ACH-2 cell line [16] was inactive. Further, the result in data set [4], in data set [10] and in data set [13] was Active. In addition, the fold change (FC) in data set [5] came out at 13.2; in data set [17], 1.4.
